Experimental findings from ChEMBL document CHEMBL4145631, “Riluzole-Triazole Hybrids as Novel Chemical Probes for Neuroprotection in Amyotrophic Lateral Sclerosis” (ACS Med Chem Lett, 2018) are described below.

Calls of active or inactive are those of the source. The rule behind the calls is not given here.

Experiment [1] concerns Cortical neurone. In words: Neuroprotective activity against kainate-induced cell damage in mouse primary cortical neurons assessed as reduction in kainate-induced neurofilament loss by measuring increase in MAPK level at 1 uM pretreated followed by kainate challenge measured after 18 hrs by fluorescence assay. Type of experiment: functional, cell-based. As to conditions: in the assay text read “MAP2” for “MAPK”. The method, boiled down:
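Mouse primary cortical neurons cultured as previously described; dendritic processes stained with anti-MAP2 antibody. Cell-profile perimeter measured by image analysis, each condition normalized to kainate-only.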

Experiment [2] has as its system Cortical neurone. In words: Neuroprotective activity against kainate-induced cell damage in mouse primary cortical neurons assessed as reversal of kainate-induced reduction in calcium flux by fura-2-AM dye based fluorescence assay. Type of experiment: functional. In outline:
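Mouse primary cortical neurons loaded with fura-2AM for 45 min, washed, then depolarized with 10 mM KCl to drive Ca2+ entry through voltage-gated calcium channels. Flux read on a plate-based system.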
On the technique in general: A change in cytosolic calcium serves as a functional read-out for many receptors and channels.

Experiment [3] deals with Cortical neurone. In words: Neuroprotective activity against kainate-induced cell death in mouse primary cortical neurons by MTT assay. Format: functional, cell-based.
Experiment [4] relates to Cortical neurone. In words: Neuroprotective activity against kainate-induced cell death in mouse primary cortical neurons by cell counting method. Type of experiment: functional, cell-based.
Experiment [5] concerns Cortical neurone. In words: Neuroprotective activity against kainate-induced cell death in mouse primary cortical neurons by caspase activation method. Format: functional, cell-based.
Experiment [6] is filed under the species Mus musculus. In words: Neuroprotective activity against kainate-induced cell death in mouse primary motor neurons by MTT assay. Format: functional. Background: Formazan colour is commonly taken as a measure of viable cells.
Experiment [7] is filed under the species Mus musculus. In words: Neuroprotective activity against kainate-induced cell death in mouse primary motor neurons by cell counting method. Format: functional.
The species entered for experiment [8] is Mus musculus. In words: Neuroprotective activity against kainate-induced cell death in mouse primary motor neurons by caspase activation method. Type of experiment: functional.

As for `N=c1sc2cc(OC(F)(F)F)ccc2n1CCn1cc(-c2cccc(F)c2)nn1`, the outcome in experiment [1], in experiment [3], in experiment [4], in experiment [5], in experiment [6] and in experiment [7] was inactive. The outcome in experiment [8] was inactive. Also, in experiment [2], the result was Active.

As for `CN(C)c1ccc(-c2cn(CCn3c(=N)sc4cc(OC(F)(F)F)ccc43)nn2)cc1`, the outcome in experiment [1], in experiment [3], in experiment [4], in experiment [5], in experiment [6] and in experiment [7] was inactive. The outcome in experiment [8] was inactive. Further, in experiment [2], the outcome was Active.

On to `N=c1sc2cc(OC(F)(F)F)ccc2n1CCn1cc(C2CCCCC2)nn1`, for which the result in experiment [1], in experiment [3], in experiment [4], in experiment [5], in experiment [6] and in experiment [7] was inactive. Moreover, the result in experiment [8] was inactive. The result in experiment [2] was Active.

As to `CCCCCc1ccc(-c2cn(CCn3c(=N)sc4cc(OC(F)(F)F)ccc43)nn2)cc1`, the result in experiment [1], in experiment [3], in experiment [4], in experiment [5], in experiment [6] and in experiment [7] was inactive. Besides, in experiment [8], the outcome was inactive. Besides, the outcome in experiment [2] was Active.

Take `CC(C)(C)c1cn(CCn2c(=N)sc3cc(OC(F)(F)F)ccc32)nn1`: the outcome in experiment [1], in experiment [3], in experiment [4], in experiment [5], in experiment [6] and in experiment [7] was inactive. Also, the outcome in experiment [8] was inactive. For the same compound, in experiment [2], the outcome was Active.

`N=c1sc2cc(OC(F)(F)F)ccc2n1CCn1cc(-c2ccc(Cl)cc2)nn1`: the result in experiment [1], in experiment [3], in experiment [4], in experiment [5], in experiment [6] and in experiment [7] was inactive. Besides, the result in experiment [8] was inactive. In experiment [2], the outcome was Active.

Take `N=c1sc2cc(OC(F)(F)F)ccc2n1CCn1cc(-c2ccsc2)nn1`: the result in experiment [1], in experiment [3], in experiment [4], in experiment [5], in experiment [6] and in experiment [7] was inactive. Moreover, the outcome in experiment [8] was inactive. For the same compound, the outcome in experiment [2] was Active.

Take `CCCCCCc1ccc(-c2cn(CCn3c(=N)sc4cc(OC(F)(F)F)ccc43)nn2)cc1`: the outcome in experiment [1], in experiment [3], in experiment [4], in experiment [5], in experiment [6] and in experiment [7] was inactive. For the same compound, in experiment [8], the outcome was inactive. Also, the outcome in experiment [2] was Active.

As for `CCOC(=O)c1cn(CCn2c(=N)sc3cc(OC(F)(F)F)ccc32)nn1`, the result in experiment [1], in experiment [3], in experiment [4], in experiment [5], in experiment [6] and in experiment [7] was inactive. In addition, the result in experiment [8] was inactive. The outcome in experiment [2] was Active.

As for `CC(C)Cc1cn(CCn2c(=N)sc3cc(OC(F)(F)F)ccc32)nn1`, the outcome in experiment [1], in experiment [3], in experiment [4], in experiment [5], in experiment [6] and in experiment [7] was inactive. In experiment [8], the outcome was inactive. In addition, the outcome in experiment [2] was Active.

As to `N=c1sc2cc(OC(F)(F)F)ccc2n1CCn1cc(-c2cccc(N)c2)nn1`, the outcome in experiment [1], in experiment [3], in experiment [4], in experiment [5], in experiment [6] and in experiment [7] was inactive. Moreover, in experiment [8], the outcome was inactive. Besides, the result in experiment [2] was Active.

Take `N=c1sc2cc(OC(F)(F)F)ccc2n1CCn1cc(CCc2ccccc2)nn1`: the outcome in experiment [1], in experiment [3], in experiment [4], in experiment [5], in experiment [6] and in experiment [7] was inactive. Also, the result in experiment [8] was inactive. Moreover, the outcome in experiment [2] was Active.

With `CCCc1ccc(-c2cn(CCn3c(=N)sc4cc(OC(F)(F)F)ccc43)nn2)cc1`, the result in experiment [1], in experiment [3], in experiment [4], in experiment [5], in experiment [6] and in experiment [7] was inactive. The outcome in experiment [8] was inactive. Further, the outcome in experiment [2] was Active.

With `N=c1sc2cc(OC(F)(F)F)ccc2n1CCn1cc(-c2ccc(N)cc2)nn1`, the outcome in experiment [1], in experiment [3], in experiment [4], in experiment [5], in experiment [6] and in experiment [7] was inactive. In experiment [8], the outcome was inactive. Moreover, the result in experiment [2] was Active.

For the compound `COc1ccccc1-c1cn(CCn2c(=N)sc3cc(OC(F)(F)F)ccc32)nn1`, the result in experiment [1], in experiment [3], in experiment [4], in experiment [5], in experiment [6] and in experiment [7] was inactive. The result in experiment [8] was inactive. In experiment [2], the outcome was Active.

For `N=c1sc2cc(OC(F)(F)F)ccc2n1CCn1cc(C2CCCC2)nn1`, the result in experiment [1], in experiment [3], in experiment [4], in experiment [5], in experiment [6] and in experiment [7] was inactive. In addition, in experiment [8], the outcome was inactive. The result in experiment [2] was Active.

Regarding `N=c1sc2cc(OC(F)(F)F)ccc2n1CCn1cc(-c2cccc(C(F)(F)F)c2)nn1`, the outcome in experiment [1], in experiment [3], in experiment [4], in experiment [5], in experiment [6] and in experiment [7] was inactive. Also, in experiment [8], the result was inactive. Moreover, the result in experiment [2] was Active.

With `CCCCc1ccc(-c2cn(CCn3c(=N)sc4cc(OC(F)(F)F)ccc43)nn2)cc1`, the result in experiment [1], in experiment [3], in experiment [4], in experiment [5], in experiment [6] and in experiment [7] was inactive. The outcome in experiment [8] was inactive. Besides, in experiment [2], the result was Active.

On to `N=c1sc2cc(OC(F)(F)F)ccc2n1CCn1cc(C2CC2)nn1`, for which the outcome in experiment [1], in experiment [3], in experiment [4], in experiment [5], in experiment [6] and in experiment [7] was inactive. Also, in experiment [8], the outcome was inactive. In experiment [2], the outcome was Active.

As for `N=c1sc2cc(OC(F)(F)F)ccc2n1CCn1cc(-c2ccc([N+](=O)[O-])cc2)nn1`, the result in experiment [1], in experiment [3], in experiment [4], in experiment [5], in experiment [6] and in experiment [7] was inactive. For the same compound, in experiment [8], the result was inactive. Also, the outcome in experiment [2] was Active.

`Cc1ccc(-c2cn(CCn3c(=N)sc4cc(OC(F)(F)F)ccc43)nn2)cc1`: the result in experiment [1], in experiment [3], in experiment [4], in experiment [5], in experiment [6] and in experiment [7] was inactive. Moreover, the result in experiment [8] was inactive. For the same compound, the outcome in experiment [2] was Active.
